These results are taken from ChEMBL document CHEMBL1144665, “Benzyl ether-linked glucuronide derivative of 10-hydroxycamptothecin designed for selective camptothecin-based anticancer therapy” (J Med Chem, 2008).

Converted amounts (≈) assume the structure as drawn.

For data set [1], the system named is Escherichia coli. The experiment in a line: Ratio of […] of Escherichia coli beta-glucuronidase. Summed up:
(§1)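 Prodrug at various concentrations incubated with 0.125 µg/mL E. coli β-glucuronidase, pH 7.0, 37 °C, 20 min; stopped with ice-cold MeOH to precipitate protein. Substrate and released 10-hydroxycamptothecin quantified by reversed-phase HPLC with fluorescence detection (ex 397, em 482 nm) against standard calibration curves; Km, Vmax and Vmax/Km derived.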

For data set [2], the system named is Escherichia coli. As to the kind of experiment: Activity of Escherichia coli beta-glucuronidase. Put shortly:
as §1

Data set [3] in a line: Stability in human plasma assessed as degradation after 10 mins. Type of data set: ADME, cell-free. Particulars: read-out: Activity. Summed up:
(§2)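 Incubated in 95% human plasma at 37 °C up to 6 h. Aliquots neutralized with 12 mM phosphoric acid, extracted three times with ethyl acetate, dried, redissolved in mobile phase, filtered and analysed by reversed-phase HPLC with fluorescence detection.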

A short description of data set [4]: Cytotoxicity against human H298 cells assessed as inhibition of [3H]thymidine after 48 hrs. The format is functional, cell-based. Put shortly: (§3)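 Exponentially growing cells, 5 × 10³/well in RPMI with 10% bovine serum and penicillin/streptomycin, 37 °C, 5% CO₂, exposed to a range of drug concentrations (DMSO final ≤0.5%; vehicle controls). After 48 h, 12 h [³H]thymidine pulse (1 µCi/well); trypsinized cells counted for radioactivity. Triplicate wells, 1–3 experiments; IC50 interpolated from log dose–response curves.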

Data set [5] deals with HepG2. The experiment in a line: Cytotoxicity against human HepG2 cells assessed as inhibition of [3H]thymidine after 48 hrs. Type of data set: functional, cell-based. Put shortly:
as §3

For data set [6], the system named is HT-29. As to the kind of experiment: Cytotoxicity against human HT29 cells assessed as inhibition of [3H]thymidine after 48 hrs. Type of data set: functional, cell-based. Put shortly: as §3
The test system of data set [7] is COLO 205. The experiment in a line: Cytotoxicity against human Colo 205 cells assessed as inhibition of [3H]thymidine after 48 hrs. The format is functional, cell-based. Put shortly: as §3
A short description of data set [8]: Aqueous solubility in phosphate buffer at pH 4.0. The format is physicochemical. Put shortly:
(§4)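 Excess solid equilibrated in 100 mM phosphate buffer (pH 4.0 or 7.0) at 25 °C for 24 h. Filtered through 0.2 µm, diluted in mobile phase and quantified by HPLC with fluorescence detection against calibration curves. Single determination.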

Data set [9] in a line: Aqueous solubility in phosphate buffer at pH 7.0. The format is physicochemical. Put shortly:
as §4

Data set [10] has as its system HepG2. As to the kind of experiment: Cytotoxicity against human HepG2 cells assessed as inhibition of [3H]thymidine in presence of beta-glucuronidase after 48 hrs. The format is functional, cell-based. Put shortly:
(§5)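 As the plain [³H]thymidine assay (5 × 10³ cells/well, RPMI/10% serum, 48 h exposure, then 12 h 1 µCi/well pulse, scintillation counting), but β-glucuronidase (5 µg/mL; 1 µg/well) added together with drug. Triplicate wells, 1–3 experiments; IC50 interpolated from log dose–response curves.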

In data set [11] the test system is Plasma. As to the kind of experiment: Stability in 95% human plasma. Type of data set: ADME, cell-free. Put shortly:
as §2

Data set [12] deals with COLO 205. As to the kind of experiment: Cytotoxicity against human Colo 205 cells assessed as inhibition of [3H]thymidine in presence of beta-glucuronidase after 48 hrs. Type of data set: functional, cell-based. Put shortly: as §5
Data set [13] has as its system HT-29. The experiment in a line: Cytotoxicity against human HT29 cells assessed as inhibition of [3H]thymidine in presence of beta-glucuronidase after 48 hrs. The format is functional, cell-based. Summed up: as §5
Data set [14] in a line: Prodrug hydrolysis by Escherichia coli beta-glucuronidase assessed as release of 10-hydroxycamptothecin at pH 7.0. The format is ADME. The conditions noted are these: buffer. More on the design: scale not given: the % may be the effect or the level left. Summed up: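 Substrate incubated with E. coli β-glucuronidase (0.1 µg/mL) in pH 7.0 phosphate buffer at 37 °C. Aliquots taken over time; substrate and released 10-hydroxycamptothecin quantified by fluorescence-detected reversed-phase HPLC. Triplicate determinations.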

Data set [15] in a line: Cytotoxicity against human H298 cells assessed as inhibition of [3H]thymidine in presence of beta-glucuronidase after 48 hrs. The format is functional, cell-based. Put shortly:
as §5

Turning to `CC[C@@]1(O)C(=O)OCc2c1cc1n(c2=O)Cc2cc3c(NC(=O)OCc4ccc(O[C@@H]5O[C@H](C(=O)O)[C@@H](O)[C@H](O)[C@H]5O)cc4)cccc3nc2-1`, in [1], the Ratio is 0.03 min⁻¹. Also, in [2], the Michaelis-Menten constant (Km) came out at 30 µM and the Vmax came out at 0.86 µM/min.

Regarding `CC[C@@]1(O)C(=O)OCc2c1cc1n(c2=O)Cc2cc3cc(OC(=O)OCc4ccc(O[C@@H]5O[C@H](C(=O)OC)[C@@H](O)[C@H](O)[C@H]5O)cc4)ccc3nc2-1`, in data set [3], the metabolised at 10 min came to 70%.

Turning to `CC[C@@]1(O)C(=O)OCc2c1cc1n(c2=O)Cc2cc3cc(O)ccc3nc2-1` [HYDROXYCAMPTOTHECIN], the half-maximal inhibitory concentration (IC50) came out at 6.9 nM in data set [4], 5.4 nM in data set [5], 8.8 nM in [6] and 9.1 nM in data set [7]. Also, the solubility in data set [8] was 13.7 µM (≈ 4.99 µg/mL); in data set [9] (buffer), 137 µM (≈ 49.9 µg/mL).

For the compound `CC[C@@]1(O)C(=O)OCc2c1cc1n(c2=O)Cc2cc3cc(OCc4ccc(O[C@@H]5O[C@H](C(=O)O)[C@@H](O)[C@H](O)[C@H]5O)c([N+](=O)[O-])c4)ccc3nc2-1`, the IC50 in data set [10] was found to be 6.6 nM; in [4], 91.1 nM; in data set [12], 10.2 nM; in [13], 10 nM; in [5], 56.5 nM; in data set [6] it was 97.8 nM. In addition, the concentration for half-maximal inhibition (IC50) in data set [7] was found to be 94.2 nM; in data set [15] it was 11.1 nM. The Stability entry in data set [11] is given as “Stable”. For the same compound, the Activity in data set [14] is on record as over 50%. For the same compound, the Ratio in data set [1] is 15 min⁻¹. Besides, the solubility in data set [8] came out at 1100 µM (≈ 761 µg/mL); in data set [9] (phosphate buffer, read-out: Solubility), 2600 µM (≈ 1800 µg/mL). Besides, the Km in data set [2] was found to be 0.18 µM. For the same compound, the maximum rate (Vmax) in data set [2] was 2.7 µM/min.
